Reference: article PMC9163588 (The Journal of Biological Chemistry, 2022)

B1: F1 (phlG operator / upstream region) (dsDNA)
DNA 1: TAGTTCTAATTCAAATTTGACTTTTTATTT
DNA 2: AAATAAAAAGTCAAATTTGAATTAGAACTA

Assays:
PhlH [1] = target: T1, PhlH (Pseudomonas fluorescens, UniProt Q4JIX5, F173A); assay: isothermal titration calorimetry; format: binding
T1 sequence (Q4JIX5 1-225 F173A): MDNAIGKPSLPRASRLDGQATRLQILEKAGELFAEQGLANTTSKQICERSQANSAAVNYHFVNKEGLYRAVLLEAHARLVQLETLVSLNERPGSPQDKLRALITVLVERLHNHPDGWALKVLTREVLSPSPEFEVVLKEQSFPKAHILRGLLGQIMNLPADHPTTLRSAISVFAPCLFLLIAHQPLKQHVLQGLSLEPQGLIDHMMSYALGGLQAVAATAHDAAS
Summary of the method: (§1)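 N-terminally His6-tagged full-length PhlH from P. fluorescens 2P24, with point mutants made by site-directed mutagenesis. Expressed in E. coli Rosetta (DE3) (0.2 mM IPTG, 16 °C, 20 h), then Ni-NTA and gel filtration. ITC at 25 °C in degassed 20 mM Tris-HCl pH 8.0, 100 mM NaCl, 0.5% DMSO. Cell held 0.05–0.1 mM protein; syringe held 0.5–1 mM test compound. First 0.4 µl injection discarded, then 19 × 2.0 µl injections at 2-min spacing. Dilution heats subtracted; one-site fit gave Kd.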

PhlH [2] = target: T2, PhlH (Pseudomonas fluorescens, UniProt Q4JIX5, H76A); assay: isothermal titration calorimetry; format: binding
T2 sequence (Q4JIX5 1-225 H76A): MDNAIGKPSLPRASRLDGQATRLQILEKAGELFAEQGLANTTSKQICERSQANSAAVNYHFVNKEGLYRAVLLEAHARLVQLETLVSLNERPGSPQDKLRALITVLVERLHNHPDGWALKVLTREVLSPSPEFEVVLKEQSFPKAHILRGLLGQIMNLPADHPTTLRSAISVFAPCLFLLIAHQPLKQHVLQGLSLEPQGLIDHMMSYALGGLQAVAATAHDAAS
Summary of the method: as §1

PhlH [3] = target: T3, PhlH (Pseudomonas fluorescens, UniProt Q4JIX5, V190A); assay: isothermal titration calorimetry; format: binding
T3 sequence (Q4JIX5 1-225 V190A): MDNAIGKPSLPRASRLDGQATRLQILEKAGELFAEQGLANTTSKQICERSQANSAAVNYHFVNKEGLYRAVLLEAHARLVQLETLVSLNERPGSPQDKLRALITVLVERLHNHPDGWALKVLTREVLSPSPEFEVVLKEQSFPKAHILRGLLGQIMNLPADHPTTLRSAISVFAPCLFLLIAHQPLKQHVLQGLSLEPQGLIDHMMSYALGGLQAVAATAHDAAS
Summary of the method: as §1

PhlH [4] = target: T4, PhlH (Pseudomonas fluorescens, UniProt Q4JIX5, L85A); assay: isothermal titration calorimetry; format: binding
T4 sequence (Q4JIX5 1-225 L85A): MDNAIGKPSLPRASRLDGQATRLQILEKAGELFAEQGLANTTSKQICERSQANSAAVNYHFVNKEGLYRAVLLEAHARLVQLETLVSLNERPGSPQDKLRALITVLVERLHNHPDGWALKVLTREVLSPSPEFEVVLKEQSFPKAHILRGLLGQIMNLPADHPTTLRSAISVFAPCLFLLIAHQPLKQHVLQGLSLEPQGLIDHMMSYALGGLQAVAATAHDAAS
Summary of the method: as §1

PhlH [5] = target: T5, PhlH (Pseudomonas fluorescens, UniProt Q4JIX5, L186A); assay: isothermal titration calorimetry; format: binding
T5 sequence (Q4JIX5 1-225 L186A): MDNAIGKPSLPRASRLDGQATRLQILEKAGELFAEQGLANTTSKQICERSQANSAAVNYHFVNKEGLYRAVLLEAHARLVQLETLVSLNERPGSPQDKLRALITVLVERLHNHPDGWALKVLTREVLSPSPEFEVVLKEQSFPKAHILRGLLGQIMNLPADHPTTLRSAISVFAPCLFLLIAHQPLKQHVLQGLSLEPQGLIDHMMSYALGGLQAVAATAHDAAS
Summary of the method: as §1

PhlH [6] = target: T6, PhlH (Pseudomonas fluorescens, UniProt Q4JIX5, R124A); assay: isothermal titration calorimetry; format: binding
T6 sequence (Q4JIX5 1-225 R124A): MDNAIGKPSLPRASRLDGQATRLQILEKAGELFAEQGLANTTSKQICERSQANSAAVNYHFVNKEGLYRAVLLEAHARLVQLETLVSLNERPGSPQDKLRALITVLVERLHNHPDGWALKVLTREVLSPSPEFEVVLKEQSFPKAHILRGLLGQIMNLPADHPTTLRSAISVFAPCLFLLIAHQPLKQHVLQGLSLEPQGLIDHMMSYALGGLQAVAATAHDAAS
Summary of the method: as §1

PhlH R124A = target: T7, PhlH R124A (Pseudomonas fluorescens 2P24, UniProt Q4JIX5 1-225, R124A); assay: EMSA
T7 sequence: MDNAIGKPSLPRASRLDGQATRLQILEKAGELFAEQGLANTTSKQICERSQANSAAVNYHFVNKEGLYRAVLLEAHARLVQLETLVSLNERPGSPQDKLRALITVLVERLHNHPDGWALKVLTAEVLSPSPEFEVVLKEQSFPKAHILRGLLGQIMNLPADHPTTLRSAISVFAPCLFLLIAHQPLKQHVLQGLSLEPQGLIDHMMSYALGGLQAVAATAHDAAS

Molecule | Kd (PhlH [1]) | Kd (PhlH [2]) | Kd (PhlH [3]) | Kd (PhlH [4]) | Kd (PhlH [5]) | Kd (PhlH [6]) | binding result (PhlH R124A)
CC(=O)c1c(O)cc(O)c(C(C)=O)c1O [2,4-DAPG] | 20.2 µM | 10.9 µM | 24.3 µM | 39 µM | 15.4 µM | 13.2 µM | –
B1 | – | – | – | – | – | – | no binding
